Experimental data reported in publication PMC10245909 (bioRxiv, 2023).
Counter-ions that a name gives are not always drawn.

How the values were obtained:
[1] = tested on: C. parvum; assay: Initial screen of gut metabolites on C. parvum growth in HCT-8 cells; type: cell-based, Cryptosporidium parvum; conditions: 24 hpi, metabolite at 1 mM (0.1 mM for bile acids/salts)
Summary of the method: (§1)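 Confluent HCT-8 cells (1.5 × 10^5/well, grown ~24 h) were infected with 5 × 10^5 bleached oocysts together with a single metabolite diluted in culture medium (1 mM or 0.1 mM) for 24 h. Parasite and host cell numbers are given as ratios to PBS control wells on the same plate. Each metabolite was run in triplicate across six separate experiments.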

[2] = tested on: C. parvum; conditions: neonatal mice, only when gut microflora present; cited from earlier work
[3] = tested on: HCT-8 cells; assay: Host cell numbers in the initial metabolite screen; type: cell-based, human; conditions: metabolite at 1 mM, 24 h
Summary of the method: as §1

[4] = tested on: C. parvum; assay: C. parvum growth assay in HCT-8 cells; type: cell-based, Cryptosporidium parvum; conditions: for EC50: HCT-8, 24 h; for Cp infection, treatment started 4 hpi: 4 – 24 hpi; for Cp growth, treatment 0 – 4 hpi only: first four hours of infection only
[5] = tested on: C. parvum; assay: Metabolite treatment of C. parvum-infected GKO mice; type: in vivo, mouse
[6] = tested on: C. parvum; assay: Antibody and EdU labeling of C. parvum life cycle stages in HCT-8 cells; type: cell-based, Cryptosporidium parvum; conditions: EC90 concentrations; for life cycle stage progression: first 24 hpi, EdU pulses
[7] = tested on: C. parvum; assay: Air-liquid interface; type: cell-based, Cryptosporidium parvum; conditions: for time after washout to significant recovery in Cp growth: treated 48 h at EC50 concentration; for EC50 / EC90: Cryptosporidium parvum; for EC50: read-out: EC50 for Cp in ALI cultures; for EC90: read-out: EC90 for Cp in ALI cultures
Summary of the method: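 ALI transwells were coated with 10% Matrigel and seeded with irradiated mouse 3T3 fibroblasts (8 × 10^4/transwell). Top medium was removed after 7 days, and 5 × 10^4 oocysts were added on top 3 days later. After ~4 h the tops were washed twice with DPBS and day-0 wells scraped. Test compound at three levels or 1% DMSO went in the bottom medium for ~48 h, then transwells moved to normal medium. Parasite genome eq. by DNA extraction, normalized to DMSO at each time point; six replicates (3 technical × 2 experiments).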

[8] = tested on: AhR target genes AhRR and CYP1A1; conditions: HCT-8 AhR KO 1 and KO 2, VAF347 500 nM, 24 h
[9] = tested on: HCT-8 cells; assay: Seahorse metabolic assays; type: cell-based, human; conditions: 18 h
[10] = tested on: Cp mitosome; assay: Mitotracker CMXRos staining of C. parvum mitosome; type: cell-based, Cryptosporidium parvum; conditions: 2 x EC90 indole 1.76 mM, 7CNI 1 mM, CCCP 10 μM; 2 h or 24 h
Summary of the method: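 HCT-8 cells on coverslips were infected with 5 × 10^5 oocysts, washed twice with DPBS, and exposed in 1% DMSO medium either 22–24 hpi (2 h) or continuously to 24 hpi. MitoTracker Red CMXRos (50 nM final) was added 45 min before fixation at 24 hpi. Staining used 1E12 with Alexa Fluor 488 secondary plus Hoechst. Four replicates (2 technical × 2 experiments).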

[11] = tested on: C. parvum; assay: C. parvum growth assay in HCT-8 AhR KO cell lines; type: cell-based, Cryptosporidium parvum; conditions: HCT-8 AhR KO cells, 24 h, indole 1 mM, 4HI 1 mM
[12] = tested on: HCT-8 cells; assay: Host nuclei in growth assay with mitochondrial inhibitors; type: cell-based, human; conditions: for host cell toxicity at Cp-inhibitory levels: HCT-8, 24 h, at EC50 levels
Summary of the method: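 Confluent HCT-8 cells (1.5 × 10^5/well) were infected with 1 × 10^5 bleached oocysts and exposed ~24 h to test compounds, serially diluted 1:2 from 40 μM (final, 1% DMSO). Cells were fixed in 4% formaldehyde, permeabilized/blocked in 0.1% Triton-X/1% BSA, Hoechst-stained and counted, with values relative to the 1% DMSO control mean. Four replicates (2 technical × 2 experiments).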

[13] = tested on: C. parvum; conditions: dietary supplementation, malnourished neonatal mice; cited from earlier work
[14] = tested on: AhR; conditions: cited from earlier work
[15] = Cryptosporidium parvum, read-out: Cp EC50
[16] = Cryptosporidium parvum, HCT-8, read-out: EC90 for Cp, HCT-8 cells
[17] = indole 0.5-2 mM, 7CNI 0.25-1 mM

Compound: fumaric
- effect on Cp growth (Cp numbers relative to PBS control) [1]: impair growth

Compound: poly(I:C)
- C. parvum load [2]: reduced C. parvum load

Compound: propionic
- effect on Cp growth (Cp numbers relative to PBS control) [1]: impair growth

Compound: C[C@H](CCC(=O)O)[C@H]1CC[C@H]2[C@@H]3CC[C@@H]4C[C@H](O)CC[C@]4(C)[C@H]3CC[C@]12C [lithocholic acid]
- host toxicity in screen [3]: significant host toxicity
- effect on Cp growth (Cp numbers relative to PBS control) [1]: significantly inhibited

Compound: C[C@H](CCC(=O)O)[C@H]1CC[C@H]2[C@@H]3CC[C@@H]4C[C@H](O)CC[C@]4(C)[C@H]3C[C@H](O)[C@]12C [deoxycholate, sodium deoxycholate]
- effect on Cp growth (Cp numbers relative to PBS control) [1]: significantly inhibited

Compound: Oc1cccc2[nH]ccc12 [4-hydroxyindole]
- EC50 [4, 15]: 1260 µM
- effect on Cp growth (Cp numbers relative to PBS control) [1]: significantly inhibited

Compound: N#Cc1cccc2cc[nH]c12 [7-cyanoindole]
- EC90 [4, 16]: 500 µM
- Cp infection, treatment started 4 hpi ([4]; EC90 concentrations): significantly inhibited Cp infection
- Cp growth, treatment 0 – 4 hpi only ([4]; EC90 concentrations): neither indole nor 7CNI inhibited Cp growth
- survival rate ([5]; 50 mg/kg BID 7 days): did not significantly increase survival rate
- mean Cp oocysts per mg feces by 9 dpi ([5]; 50 mg/kg BID 7 days, after end of treatment): rebounded
- body weight vs vehicle- or indole-treated mice ([5]; 50 mg/kg BID, 5 and 7 dpi): weighed significantly more
- life cycle stage progression [6]: delayed progression through sequential life cycle stages
- time after washout to significant recovery in Cp growth ([7]; ALI): 4 days
- EC50 [7]: 379 µM
- EC90 [7]: 688 µM

Compound: O=C(O)Cc1c[nH]c2ccc(O)cc12 [5-hydroxyindole-3-acetic acid]
- effect on Cp growth (Cp numbers relative to PBS control) [1]: no effect

Compound: Cc1ncc(CO)c(C=O)c1O [pyridoxal hydrochloride]
- EC50 [4, 15]: 213 µM
- Fold selectivity (host EC50 divided by Cp EC50) ([4]; HCT-8 cells): 44.6 fold
- effect on Cp growth (Cp numbers relative to PBS control) [1]: significantly inhibited

Compound: FC(F)(F)c1ccc(Nc2nccc(-c3cccc(Cl)c3)n2)cc1 [VAF347]
- CYP1A1 gene expression in AhR KO lines [8]: lost the ability to upregulate CYP1A1 gene expression

Compound: c1ccc2[nH]ccc2c1 [indole]
- EC50 [4, 15]: 411 µM
- EC90 [4, 16]: 880 µM
- Cp infection, treatment started 4 hpi ([4]; EC90 concentrations): significantly inhibited Cp infection
- Cp growth, treatment 0 – 4 hpi only ([4]; EC90 concentrations): neither indole nor 7CNI inhibited Cp growth
- Cp infection after pre-treatment of host cells ([4]; EC90 concentrations, host cells pre-treated 20 h before infection): did not affect subsequent Cp infection
- EC90 ([4]; read-out: EC90 for Cp, HCT-8 cells): 877 µM
- basal and stressed respiratory rate in HCT-8 WT and AhR KO cells ([9]; indole 0.5, 1, 2 mM, stressed = after FCCP and oligomycin): significantly impaired in a dose-dependent manner
- basal and maximal levels of mitochondrial respiration (OCR) ([9]; indole 0.5, 1, 2 mM, 7CNI 0.25, 0.5, 1 mM, dose-dependent): significantly reduced
- ATP production rate by glycolysis [9, 17]: remained similar
- ATP production rate by the mitochondria [9, 17]: significant reduction
- spare respiratory capacity [9, 17]: diminished
- total ATP production rate [9, 17]: lower total ATP production rate
- median survival time ([5]; 50 mg/kg BID 7 days, vehicle 11 dpi): 17 dpi
- Cp oocysts shed in feces ([5]; 50 mg/kg oral gavage twice daily 7 days, by 5 dpi): no effect
- Mitotracker staining of Cp mitosomes [10]: significantly decreased Mitotracker staining
- Cp sensitivity in AhR KO cells [11]: remained sensitive
- morphology of mature merozoites (1E12 labeling) ([6]; 22 h): did not observe any obvious morphological defects
- time until which total number of Cp did not significantly differ from DMSO ([6]; HCT-8, start of second round of merogony): ~ 16 hpi
- life cycle stage progression [6]: delayed progression through sequential life cycle stages
- Cp growth recovery after washout, 2 x EC90 ([7]; ALI, treated 48 h at 2 x EC90 concentration): no recovery
- time after washout to significant recovery in Cp growth ([7]; ALI): 2 days
- Cp growth recovery after washout, EC90 ([7]; ALI, treated 48 h at EC90 concentration): Some growth recovery (though not significant)
- EC50 [7]: 577 µM
- EC90 [7]: 1890 µM

Compound: C[C@H](CCC(=O)O)[C@H]1CC[C@H]2[C@@H]3CC[C@@H]4C[C@H](O)CC[C@]4(C)[C@H]3C[C@H](O)[C@]12C [deoxycholic acid]
- host toxicity in screen [3]: significant host toxicity

Compound: N#CC(C#N)=NNc1cccc(Cl)c1 [CCCP, carbonyl cyanide m-chlorophenyl hydrazone]
- host toxicity at high concentration ([12]; HCT-8, 40 μM and 20 μM): observed host toxicity
- host cell toxicity at Cp-inhibitory levels [12]: not due to host cell toxicity
- Mitotracker staining of Cp mitosomes [10]: decreases Mitotracker staining

Compound: N=C(N)NCCC[C@H](N)C(=O)O [arginine]
- severity of C. parvum infection [13]: decrease severity of C. parvum infection

Compound: Cc1cccc2[nH]ccc12 [4-methylindole]
- AhR signaling in vitro [14]: activate AhR signaling

Compound: CCCCC[C@H](O)/C=C/[C@H]1[C@H](O)CC(=O)[C@@H]1C/C=C\CCCC(=O)O [prostaglandin E2]
- host toxicity in screen [3]: significant host toxicity

Compound: Cc1ccc2cc[nH]c2c1 [6-methylindole]
- AhR signaling in vitro [14]: activate AhR signaling

Compound: CC[C@H]1/C=C/C=C/C[C@@H](C)[C@H](O)[C@@](C)(O)C(=O)[C@@H](C)[C@H](O)[C@@H](C)C(=O)[C@@H](C)[C@H](O)[C@@H](C)/C=C/C(=O)O[C@@H]2[C@H](C)[C@H](CC1)O[C@]1(CC[C@H](C)[C@H](C[C@@H](C)O)O1)[C@H]2C [oligomycin, reference compound]
- EC50 ([4]; Cryptosporidium parvum, read-out: Cp EC50, OxPhos inhibitors): 20.6 µM
- host cell toxicity at Cp-inhibitory levels [12]: not due to host cell toxicity

Compound: COc1cccc2cc[nH]c12 [7-methoxyindole]
- AhR signaling in vitro [14]: activate AhR signaling
